In test [1] the target is Transthyretin (Homo sapiens) (UniProt P02766). Nature of the test: Displacement of S-phenyl 3-(4-hydroxy-3,5-dimethylstyryl)benzothioate from human TTR assessed as fluorescence at 37 degC after 3 hrs. The arrangement: concentration or dose not given beside the values. The method, boiled down: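 Commercial human serum with endogenous TTR (about 7.5 µM, as measured). Test compound (15 µM final) and S2 (5 µM final) were both added from DMSO stocks. Conjugate fluorescence was read every 10 min over 8 h on a plate reader. The 3 h value is given as % competition fluorescence.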

For test [2] the target is unchanged. The experiment in a line: Inhibition of wild type-TTR expressed in Escherichia coli assessed as amyloid fibril formation at pH 4.4 at 7. 2 uM after 72 hrs by acid-mediated aggregation assay relative to control. The arrangement: scale not given: the % may be the effect or the level left.
Test [3] shares this target. Nature of the test: Displacement of 4-fluorophenyl 3-(4-hydroxy-3,5-dimethylstyryl)benzoate from recombinant TTR assessed as fluorescence at 37 degC after 3 hrs. The arrangement: concentration or dose not given beside the values. Summed up:
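Recombinant WT-TTR from E. coli at 3.6 µM in 10 mM sodium phosphate, 100 mM KCl, 1 mM EDTA, pH 7.0. Test compound (7.2 µM final, added from DMSO) was preincubated 4 h at 25 °C with slow vortexing. S1 (7.2 µM final) was then added. Fluorescence (ex 328/em 384 nm) was read every 10 min for 8 h at 37 °C. The 3 h value is given as % competition fluorescence.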

Structures are written as SMILES.

Regarding `O=C(O)c1cc(-c2ccc(F)cc2F)ccc1O`, the Activity was 86% in test [1], 2% in test [2] and 75% in test [3].
The like results for `COc1ccccc1/C=C/c1cc(Br)c(O)c(Br)c1` were, in that order, 0%, 0% and -6%.
Regarding `O=C(Nc1ccccc1)c1cc(Br)c(O)c(Br)c1`, the Activity amounted to 61% in test [1] and 42% in test [3].
For `Cc1cc(Oc2ccccc2)cc(C)c1O`, the results for the Activity in test [1] and in test [3] were 81% and 76%, respectively.
In the case of `CC(C(=O)O)c1ccc(-c2ccccc2)c(F)c1` (stereo unspecified), the Activity in test [1] came out at 96%; in test [2] it was 29%; in test [3], 93%.
The corresponding values for `Cc1cccc(Nc2ccccc2C(=O)O)c1C` are 96%, 7% and 65%.
Consider `O=C(O)c1cccc(C(=O)Nc2cc(Br)c(O)c(Br)c2)c1`, for which the Activity in test [1] was determined as 85%; in test [2], 11%; in test [3] it was 77%.
Take `COc1c(Br)cc(C(=O)Nc2cc(Br)c(O)c(Br)c2)cc1Br`: the Activity came to 44% in test [1], 10% in test [2] and 4% in test [3].
The like results for `Cc1cccc(CCc2cc(Br)c(O)c(Br)c2)c1` were, in that order, 2%, 3% and -7%.
The corresponding values for `Oc1c(Br)cc(/C=C/c2ccc(Br)cc2)cc1Br` are 2%, 2% and -6%.
As to `Brc1cc(Br)cc(Nc2ccccc2)c1`, the Activity was determined as 100% in test [1] and 76% in test [3].
Regarding `COc1cc(CCc2cc(Br)c(O)c(Br)c2)cc(OC)c1`, the results for the Activity in test [1], in test [2] and in test [3] were 30%, 1% and 3%, respectively.
In the case of `O=C(O)c1ccc(C(=O)Nc2cc(Br)c(O)c(Br)c2)cc1`, the figures for the Activity in test [1], in test [2] and in test [3] were 45%, 11% and 57%, respectively.
The like results for `Nc1cccc(C(=O)Nc2cc(Br)c(O)c(Br)c2)c1` were, in that order, 24%, 25% and 35%.
As to `O=C(Nc1cc(Br)c(O)c(Br)c1)c1ccc(O)cc1`, the Activity came to 16% in test [1], 21% in test [2] and 32% in test [3].
The like results for `O=C(Nc1cc(Br)c(O)c(Br)c1)c1cccc(Cl)c1` were, in that order, 28%, 8% and 13%.
The like results for `O=C(Nc1cc(Br)c(O)c(Br)c1)c1ccccc1O` were, in that order, 29%, 2% and 2%.
The like results for `O=C(Nc1cc(Br)c(O)c(Br)c1)c1cccc(F)c1` were, in that order, 54%, 13% and 18%.
In the case of `Cc1ccc(Cl)c(Nc2ccccc2C(=O)O)c1Cl`, the Activity in test [1] was 85%; in test [2] it was 3%; in test [3] it was 62%.
The corresponding values for `O=C(O)Cc1ccccc1Nc1c(Cl)cccc1Cl` are 99%, 17% and 85%.
On to `O=C(Nc1cc(Br)c(O)c(Br)c1)c1cccc(O)c1`, for which the values for the Activity in test [1], in test [2] and in test [3] were 18%, 9% and 26%, respectively.
As to `O=C(O)c1ccccc1Nc1cccc(C(F)(F)F)c1`, the Activity was 97% in test [1], 2% in test [2] and 44% in test [3].
On to `Oc1c(Br)cc(CCc2ccc(OC(F)F)cc2)cc1Br`, for which the Activity was 42% in test [1], 1% in test [2] and -3% in test [3].
Consider `COc1c(Cl)cc(C(=O)Nc2cc(Br)c(O)c(Br)c2)cc1Cl`, for which the results for the Activity in test [1], in test [2] and in test [3] were 26%, 9% and 4%, respectively.
The corresponding values for `O=C(Nc1cc(Br)c(O)c(Br)c1)c1cccc(Br)c1` are 28%, 8% and 13%.
The corresponding values for `Oc1c(Br)cc(CCc2cccc(C(F)(F)F)c2)cc1Br` are 3%, 1% and -6%.
Turning to `O=C(Nc1ccccc1)Nc1cc(Br)c(O)c(Br)c1`, the Activity stood at 100% in test [1], 9% in test [2] and 82% in test [3].
The corresponding values for `O=C(Nc1cc(Br)c(O)c(Br)c1)c1cc(F)cc(F)c1` are 35%, 10% and 12%.

Values taken from ChEMBL document CHEMBL1671798, “A competition assay to identify amyloidogenesis inhibitors by monitoring the fluorescence emitted by the covalent attachment of a stilbene derivative to transthyretin” (Bioorg Med Chem, 2011).
